Experimental data as given in PMC8652384 (Experimental and Therapeutic Medicine, 2021).
Like-named read-outs stand apart in the source and are kept apart here. Residues, ends and D or L forms follow the SMILES beside them. *: point of attachment. Cbz = O=C(OCc1ccccc1)*

Key:
[1] = molecular target: T1, integrin α4 (Homo sapiens, UniProt P05556+P13612); assay: Western blot analysis of integrin α4 protein; type: cell-based; conditions: MG132 1 µM; 96 h; LAX7R, LAX53, LAX56, REH
[2] = molecular target: T1, integrin α4; conditions: cited from earlier work
[3] = cited from earlier work
[4] = tested on: HUVECs; assay: Endothelial tube formation assay; type: cell-based, human; conditions: data not shown
In short: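 HUVECs (4-6x10^4/well) pre-treated 30 min at 37°C with test compound (0, 5 or 25 µM) or a reference α4 antagonist (0 or 25 µM), then seeded on Matrigel-coated wells for 4-6 h at 37°C, 5% CO2. Three fields per well imaged by phase contrast (x100); nodes, segments, meshes and total area quantified by image analysis.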

[5] = tested on: primary ALL; conditions: cited from earlier work
[6] = molecular target: VLA-4 (Homo sapiens, UniProt P05556+P13612); assay: VLA-4 conformation activation assay; type: binding; conditions: LAX7R and TXL3 cells; without 5 mM Mn2+
In short: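 LAX7R or TXL3 cells, 1x10^6/ml in HEPES buffer pH 7.4 with 0.1% HSA, Ca2+ and Mg2+, incubated 30 min at 37°C with test compound (0-100 µM) or human VCAM-1 ([…]), 10% PE-HUTS-21, ±5 mM Mn2+. DAPI added during final 5 min. PE MFI read on viable cells by flow cytometry; isotype control gave nonspecific binding. Occupancy curves fitted by variable-slope sigmoidal model.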

CC(C)C[C@@H](C=O)NC(=O)[C@H](CC(C)C)NC(=O)[C@H](CC(C)C)NC(=O)OCc1ccccc1 [MG132] (Cbz-Leu-Leu-Leu-aldehyde)
restoration of α4 decreased by AVA4746 (25 µM) [1]: partially restored by MG132 in all cases apart from LAX56

natalizumab [NZM]
de-adhesion of B-ALL cells from VCAM-1 [2]: can cause the de-adhesion of B-ALL cells from VCAM-1 | progressive multifocal leukoencephalopathy ([3]; patients treated with NZM): progressive multifocal leukoencephalopathy can arise | patients with antibodies against natalizumab ([3]; patients with Crohn's disease): 7% | patients with antibodies against natalizumab ([3]; patients with MS): 11% | angiogenesis inhibition [4]: no statistical differences

CCCC[C@H](NC(=O)N[C@@H](CC(=O)O)c1ccc2c(c1)OCO2)C(=O)N(Cc1cccs1)Cc1cccs1 [TBC3486]
survival of mice with primary ALL [5]: prolonged the survival of the mice

vascular cell adhesion molecule-1 [VCAM-1]
conformation changes corresponding to VLA-4 activation [6]: little conformation changes
